Bioassay records (PubChem)
Calb FLC: C. albicans growth inhibition with fluconazole, primary screen, CaCi-2 strain, Alamar Blue fluorescence; hit rate 0.57% among 300,000; AID 1979, 2009; C. albicans CaCi-2 (fluconazole-resistant clinical isolate) + fluconazole, 48 h; growth inhibition, % (concentration not given with the values);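 active means growth inhibition above about 58% in most replicates, limit read from the data, passing the limit was not always enough; inconclusive means exactly half the replicates above a set limit; inactive means most replicates below a set limit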;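 further: all wells also contain fluconazole at 8 µg/ml as a sub-toxic cotreatment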
T cruzi repl: inhibitors of intracellular T. cruzi growth, primary screen, luminescence, NIH3T3 host cells | T. cruzi beta-gal in NIH3T3, 90 h | inhibition, % (no concentration beside the values) | hit rate 1.4% among 300,000 | AID 1885, 2009;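 active means mean inhibition across valid replicates above about 55%, limit read from the data; inconclusive means mean below that limit but half or more replicates reach it; inactive means mean below it, under half of replicates reach it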;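 further: signal also drops with host cell toxicity which is not excluded here; higher percent means less beta-gal luminescence so fewer parasites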
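System: mouse NIH/3T3 fibroblasts infected with β-gal-expressing T. cruzi Tulahuen C4 / Input: NIH/3T3 cells, 5,000 per well / Buffer or medium: Low-serum DMEM with 2% FBS / Probe or stimulus: 5000 reporter trypomastigotes per well / Schedule: ≥90 h infection period, 3 h prior cell attachment / Measured by: GalScreen luminescence, 60 min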
A1 inh: caspase 3/7 activation in MEF A1-2A-BIM cells, primary screen, A1 inhibitor project, cell-based, luminescence, HTS. Caspase-Glo 3/7 luminescence, 3 h; percent of clofoctol response, vehicle zero. caspase activation, % (concentration not given with the values). hit rate 0.066% among 330,000;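 active means over half of replicate activation scores above 10%, or exactly half above 10 with the replicate mean above 10; inconclusive means replicate mean below 10 yet half the replicates above 10; inactive means over half of replicates below 10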
H9c2 TAG inh: inhibitors of triacylglycerol accumulation, primary screen, cell-based, uHTS, fluorescence, H9c2 | hit rate 0.66% among 230,000 | H9c2 cells, Nile Red lipid (TAG) fluorescence; cells loaded with 200 µM oleic acid | inhibition, % at 12.5 µM | AID 651582, 2012;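 active means pattern-corrected inhibition of lipid staining of at least 50% with the nuclear-stain viability signal not falling by more than 50%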
Beta cell apopt: inhibitors of cytokine-induced beta cell apoptosis, primary screen, luminescence | INS-1E cytokine-induced death, ATP luminescence, 48 h; percent of positive-control rescue, neutral wells zero | protection from apoptosis, % (test concentration not listed) | hit rate 0.8% among 300,000;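 active means Every replicate reaches about 75%, or at least half do and their mean reaches it too, limit read from the data; inconclusive means At least half of replicates reach the limit but their mean does not; inactive means Under half of replicates reach the limit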;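 further: higher means more ATP so stronger rescue from cytokine killing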
CSC inhib: cancer stem cell viability inhibitors, primary screen, luminescence | cancer stem cell-like cells viability | hit rate 1.1% among 300,000 | AID 2717, 2010 | inhibition, % at 7.5 µM; in the data active means inhibition above about 75%; inconclusive means no clear call, values can overlap the other calls; tested in HMLE shEcad cells
A number is an active result; i = inactive; ? = inconclusive; nt = not tested or not shown. Most compounds without a hit are left out; they make up all but 3.1% or so of the library.

SMILES | Calb FLC | T cruzi repl | A1 inh | H9c2 TAG inh | Beta cell apopt | CSC inhib
Cc1ccc(CCNC(=O)c2cc(-c3ccncc3)nc3ccc(S(=O)(=O)N4CCOCC4)cc23)cc1 | i | i | 6.4 | nt | i | i
CC(C)c1cccc(-c2csc(C(C)(O)c3ccc(F)c(F)c3)n2)c1 (stereo unspecified) | nt | nt | nt | i | nt | nt
CC(=O)N1CCC(=NNc2nc3ccccc3s2)CC1 | 99 | i | i | nt | i | i
CC(=O)c1c(OC(=O)c2ccccc2)ccnc1C(F)(F)F | nt | nt | i | i | i | nt
CC(C)(C)OC(=O)C[C@@H]1C/C=C\C[C@@H](CC(=O)NCCO)C(=O)NC[C@H](c2ccccc2)OC1=O | nt | nt | i | i | i | i
O=C(C[C@H]1C[C@H](C(=O)N2CCOCC2)[C@@]2(CCC3CCCC3)c3[nH]c4cc(-c5ccco5)ccc4c3CCN2C1=O)NCCN1CCOCC1 | nt | nt | nt | i | nt | nt
CSc1cccc(CN2CCCC(CO)(Cc3cccc(Cl)c3)C2)c1 (stereo unspecified) | i | 62 | i | nt | i | i
COc1ccc(C(c2nnnn2Cc2ccccc2)N2CCN(c3nc4ccccc4s3)CC2)cc1 (stereo unspecified) | i | 64 | i | i | i | i
Clc1ccccc1OCc1nnc(-c2ccccc2Br)o1 | i | i | i | i | i | nt
C/C(=N\Nc1ccc(F)cc1F)c1ccc(N2CCOCC2)cc1 | 104 | i | i | i | i | i
COc1ccc(-n2c(O)c(/C=N/NS(=O)(=O)c3cccc([N+](=O)[O-])c3)c3ccccc3c2=O)cc1OC | i | 62 | i | nt | i | i
CC(=NNc1nc2ccccc2s1)c1ncccn1 | nt | nt | nt | 63 | nt | nt
CCCNC(=O)c1ccc2c(=O)c(O)c(-c3ccc(Cl)c([N+](=O)[O-])c3)[nH]c2c1 | 114 | i | ? | i | 79 | i
CC1CCCN(c2ccc(C(=O)Nc3ccc4c(c3)OCO4)cc2[N+](=O)[O-])C1 (stereo unspecified) | i | i | i | i | i | 102
CCC(=O)N1CCc2cc(S(=O)(=O)N3CCCCCC3)ccc21 | i | i | i | nt | i | i
C/C(CC(C)(C)C1CCCCC1)=N\NC(N)=S | 104.4 | 55.8 | i | nt | nt | nt
CC1(C)Cc2c(c(N3CCOCC3)nc3sc4c(NN)ncnc4c23)CS1 | i | i | i | i | 81.1 | 87.2
Cc1cc(O)c(C(=O)/C=C/c2cccc([N+](=O)[O-])c2)c(=O)o1 | i | i | i | i | i | i
CSc1ncc(C(=O)Nc2cc(C)ccc2C)c(C)n1 | i | i | i | nt | i | i
CCOC(=O)c1c(NC(=O)COC(=O)CC(NC(C)=O)c2ccccc2)sc(C(=O)NC)c1C (stereo unspecified) | nt | i | i | i | i | i
CCc1ccc(S(=O)(=O)/N=C2\C=C(Nc3ccc(O)cc3)C(=O)c3ccccc32)cc1 | i | i | i | nt | 115 | nt
CCNS(=O)(=O)c1ccc(NC(=O)c2cccnc2)cc1 | 100 | i | i | nt | i | i
Nc1ccc(N(c2ccccc2)c2ccc(N)cc2)cc1 | i | 58 | i | i | nt | 90
Cc1cccc(N/C=C(\[N+](=O)[O-])S(=O)(=O)c2ccccc2)c1C | i | 82 | i | i | i | i
COc1ccc(C(=O)NNC2=C(C(=O)C(F)(F)F)CCC2)cc1 | i | i | i | i | i | i
SMILES | Calb FLC | T cruzi repl | A1 inh | H9c2 TAG inh | Beta cell apopt | CSC inhib
CCOC(=O)c1[nH]cnc1N=Nc1c(O)ccc2ccccc12 | i | i | i | nt | 97 | i
Cc1ccn2c(NC3CCCCC3)c(-c3cccc(SC4CCCCC4)c3)nc2c1 | nt | nt | i | i | i | 100
Cc1c(CCOC(=O)c2ccccc2)sc[n+]1CC(=O)c1ccc(Br)cc1 | i | i | i | nt | i | nt
Cc1cccn2c(=O)nc(SCC(=O)N3N=C(c4cccs4)CC3c3ccc(F)cc3)nc12 (stereo unspecified) | i | 67 | nt | i | nt | nt
CN1CCc2c(n(CC(O)CNCc3ccccc3)c3ccccc23)C1=O (stereo unspecified) | i | i | i | nt | i | i
Cc1ccc2nc(N(CCN(C)C)C(=O)c3ccc4c(c3)OCCO4)sc2c1 | i | 71.7 | i | i | i | i
O=C1CC(NS(=O)(=O)c2ccccc2)CN1c1ccc2c(c1)OCCO2 (stereo unspecified) | i | i | i | i | nt | i
O=C(Nc1nccs1)c1ccc(COc2c(F)c(F)cc(F)c2F)o1 | nt | nt | i | i | i | i
O=C(CCn1nnnc1CN1CCOCC1)N1CCC(c2ccccc2F)C1 (stereo unspecified) | i | i | i | nt | i | i
NC(=O)c1oc2ccccc2c1NC(=O)c1ccc([N+](=O)[O-])o1 | i | i | i | nt | i | nt
Cc1ccc2nc(N(CCCN(C)C)C(=O)c3ccc(S(=O)(=O)N4CCCCCC4)cc3)sc2c1 | i | 60.1 | i | i | i | i
Cc1cc(C)n(CC(=O)NNC(=O)CC(C)c2ccccc2)n1 (stereo unspecified) | nt | nt | i | i | i | i
CCOc1cc(/C=C2\C(=O)NN(c3ccccc3)C2=O)cc([N+](=O)[O-])c1O | 95 | i | i | i | i | i
c1ccc(C(c2nnnn2C2CCCC2)N2CCN(c3nc4ccccc4s3)CC2)cc1 (stereo unspecified) | i | 71 | i | i | i | i
O=Nc1c(O)c2ccccc2c2ccccc12 | 94.3 | i | i | 98.5 | 108.8 | 121.6
Cc1ccc(S(=O)(=O)N2CCOCC2)cc1NC(=O)COc1cccc(Oc2ccccc2)c1 | i | i | i | i | i | i
CNS(=O)(=O)c1cnccc1N1CCN(c2cccc(Cl)c2)CC1 | i | i | i | i | i | i
CCC(=O)Nc1ccc(NC(=O)CSc2nnc(-c3ccco3)n2CC)cc1 | i | i | i | nt | i | i
CCN(CC)c1ccc(N=Cc2ccc([N+](=O)[O-])o2)cc1 | 91 | i | i | 52 | 75 | i
O=C(NCc1ccccc1)c1cc(-c2ccncc2)nc2ccc(S(=O)(=O)N3CCOCC3)cc12 | i | i | i | nt | i | i
CCNC(=S)Nc1cccc([N+](=O)[O-])c1 | i | i | i | nt | i | i
CCn1c(SCC(=O)N2CCC(C)CC2)nc2c1c(=O)n(C)c(=O)n2C | i | i | i | nt | i | nt
COc1ccc2c(c1)C(=O)C1NC(=O)NC(=O)C1(Br)N2 (stereo unspecified) | nt | nt | nt | i | nt | nt
CC(=O)Nc1ccc(SCCC2CCCCN2C)cc1 (stereo unspecified) | i | i | i | nt | i | i
COc1cccc2sc(N(CCCN(C)C)C(=O)c3ccc(S(=O)(=O)N4CCc5ccccc5C4)cc3)nc12 | i | i | i | nt | i | i
CC1CCCN(c2ccc(C(=O)Nc3nnc(C4CC4)s3)cc2[N+](=O)[O-])C1 (stereo unspecified) | i | i | i | nt | i | i
